Converted amounts (≈) assume the structure as drawn.
How the values were obtained:
[1] = test system: Staphylococcus aureus; test: Antibacterial activity against Staphylococcus aureus measured at MIC after 18 hrs by halo zone test; type: functional
Method in brief: (§1)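 Disk diffusion. Strains subcultured 18 h at 37 °C in BHI, then suspended in saline by McFarland to about 10⁵ CFU/mL. Suspension mixed 1:1 with antibiotic agar at 40 °C and plated. 6.0 mm paper disks loaded with dilutions from a DMSO stock (1 mg per 100 of DMSO). Incubated 18 h at 36 °C. Inhibition zone (mm) measured at the MIC. Amoxicillin and DMSO disks as controls.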

[2] = test system: Streptococcus pyogenes; test: Antibacterial activity against Streptococcus pyogenes measured at MIC after 18 hrs by halo zone test; type: functional; method in brief: as §1
[3] = test system: Salmonella typhimurium; test: Antibacterial activity against Salmonella Typhimurium measured at MIC after 18 hrs by halo zone test; type: functional, Salmonella enterica subsp. enterica serovar Typhimurium; method in brief: as §1
[4] = test system: Escherichia coli; test: Antibacterial activity against Escherichia coli measured at MIC after 18 hrs by halo zone test; type: functional; method in brief: as §1
[5] = test system: Staphylococcus aureus; test: Antibacterial activity against Staphylococcus aureus after 18 hrs by macro-dilution test; type: functional
Method in brief: (§2)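 Tube macro-dilution. Compounds in DMSO serially diluted to final […]. 24 h old inoculum added to each tube. Standard inoculum […]. Incubated 18 h at 37 °C. MIC is the lowest concentration with no visible growth, read visually. DMSO negative and amoxicillin positive controls.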

[6] = test system: Streptococcus pyogenes; test: Antibacterial activity against Streptococcus pyogenes after 18 hrs by macro-dilution test; type: functional; method in brief: as §2
[7] = test system: Salmonella typhimurium; test: Antibacterial activity against Salmonella Typhimurium after 18 hrs by macro-dilution test; type: functional, Salmonella enterica subsp. enterica serovar Typhimurium; conditions: Salmonella enterica; method in brief: as §2
[8] = test system: Escherichia coli; test: Antibacterial activity against Escherichia coli after 18 hrs by macro-dilution test; type: functional; method in brief: as §2
[9] = Cytotoxicity against rat H9c2 cells assessed as cell viability at 1.57 to 200 mg/mL after 48 hrs by MTT assay; type: cell-based; conditions: read-out: Activity
Method in brief: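 Subconfluent H9c2 cardiac myoblasts treated with increasing concentrations for 48 h at 37 °C in 5% CO₂, alongside untreated cells. Then washed in PBS and given MTT (5 mg/mL) for 45 min at 37 °C. Crystals dissolved in acid isopropanol, absorbance read at 570 nm. Viability is absorbance of treated relative to untreated cells. Triplicate. DMSO and amoxicillin controls.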

[10] = in the assay text read “1.57 to 200 ug/mL” for “1.57 to 200 mg/mL”

SMILES	inhibition zone (IZ) [1] [mm]	inhibition zone (IZ) [2] [mm]	inhibition zone (IZ) [3] [mm]	inhibition zone (IZ) [4] [mm]	MIC [5] [µg/mL]	MIC [6] [µg/mL]	MIC [7] [µg/mL]	MIC [8] [µg/mL]	viability at 48 h [9, 10] [%]	viability at 48 h [9] [%]
CC(=O)N(C1=NN(C(C)=O)C(c2cc3cccc(Cl)c3nc2Cl)S1)c1ccccc1C (configuration not stated)	19.76	13.84	16.86	15.59	16 (≈ 33.8 µM)	64 (≈ 135 µM)	32 (≈ 67.6 µM)	32 (≈ 67.6 µM)	> 80	
CC(=O)N(C1=NN(C(C)=O)C(c2cc3cccc(Cl)c3nc2Cl)S1)c1ccc([N+](=O)[O-])cc1 (configuration not stated)	19.81	16.32	17.25	12.56	32 (≈ 63.4 µM)	64 (≈ 127 µM)	32 (≈ 63.4 µM)	32 (≈ 63.4 µM)	> 80	
CC(=O)N1N=C(N(C(C)=O)C2CCCC2)SC1c1cc2ccccc2nc1Cl (configuration not stated)	20.63	19.93	18.6	19.79	32 (≈ 76.8 µM)	32 (≈ 76.8 µM)	32 (≈ 76.8 µM)	64 (≈ 154 µM)	> 80	
CC(=O)N1N=C(N(C(C)=O)C2CCCCC2)SC1c1cc2ccccc2nc1Cl (configuration not stated)	14.03	17.38	14.59	15.63	256 (≈ 594 µM)	256 (≈ 594 µM)	64 (≈ 149 µM)	128 (≈ 297 µM)		
CC(=O)N1N=C(N(C(C)=O)C2CCCCCCC2)SC1c1cc2ccccc2nc1Cl (configuration not stated)	14.57	14.33	18.82	17.86	128 (≈ 279 µM)	128 (≈ 279 µM)	64 (≈ 139 µM)	256 (≈ 558 µM)		
CC(=O)N(C1=NN(C(C)=O)C(c2cc3ccccc3nc2Cl)S1)c1ccccc1C (configuration not stated)	15.66	17.14	16.06	15.84	32 (≈ 72.9 µM)	16 (≈ 36.5 µM)	32 (≈ 72.9 µM)	32 (≈ 72.9 µM)	> 80	
CC(=O)N(C1=NN(C(C)=O)C(c2cc3ccccc3nc2Cl)S1)c1cc(F)ccc1F (configuration not stated)	17.41	14.74	16.67	20.13	16 (≈ 34.7 µM)	64 (≈ 139 µM)	32 (≈ 69.4 µM)	32 (≈ 69.4 µM)		> 80
CC(=O)N(C1=NN(C(C)=O)C(c2cc3ccccc3nc2Cl)S1)c1ccc(C)cc1 (configuration not stated)	18.27	17	16.89	16.4	32 (≈ 72.9 µM)	16 (≈ 36.5 µM)	64 (≈ 146 µM)	32 (≈ 72.9 µM)	> 80	
CC(=O)N(C1=NN(C(C)=O)C(c2cc3ccccc3nc2Cl)S1)c1ccc([N+](=O)[O-])cc1 (configuration not stated)	14.29	14.92	17.03	14.34	64 (≈ 136 µM)	64 (≈ 136 µM)	64 (≈ 136 µM)	64 (≈ 136 µM)		
CC(=O)NC1=NN(C(C)=O)C(c2cc3cccc(C)c3nc2Cl)S1 (configuration not stated)	13.66	16.77	18.08	18.34	64 (≈ 176 µM)	64 (≈ 176 µM)	256 (≈ 706 µM)	256 (≈ 706 µM)		
CC(=O)N1N=C(N(C(C)=O)C2CCCC2)SC1c1cc2cccc(C)c2nc1Cl (configuration not stated)	19	17.71	15.13	16.08	128 (≈ 297 µM)	64 (≈ 149 µM)	128 (≈ 297 µM)	128 (≈ 297 µM)		
CC(=O)N1N=C(N(C(C)=O)C2CCCCC2)SC1c1cc2cccc(C)c2nc1Cl (configuration not stated)	15.42	13.09	12.01	16.75	128 (≈ 288 µM)	128 (≈ 288 µM)	256 (≈ 575 µM)	256 (≈ 575 µM)		
CC(=O)N1N=C(N(C(C)=O)C2CCCCCCC2)SC1c1cc2cccc(C)c2nc1Cl (configuration not stated)	18.77	15.45	17.84	19	256 (≈ 541 µM)	256 (≈ 541 µM)	128 (≈ 271 µM)	256 (≈ 541 µM)		
CC(=O)N(C1=NN(C(C)=O)C(c2cc3cccc(C)c3nc2Cl)S1)c1ccccc1C (configuration not stated)	15.8	19.14	16.11	17.9	64 (≈ 141 µM)	32 (≈ 70.6 µM)	32 (≈ 70.6 µM)	64 (≈ 141 µM)	> 80	
CC(=O)N(C1=NN(C(C)=O)C(c2cc3cccc(C)c3nc2Cl)S1)c1cc(F)ccc1F (configuration not stated)	21.99	16.13	16.6	15.36	64 (≈ 135 µM)	16 (≈ 33.7 µM)	32 (≈ 67.4 µM)	64 (≈ 135 µM)		> 80
CC(=O)N(C1=NN(C(C)=O)C(c2cc3cccc(C)c3nc2Cl)S1)c1ccc(C)cc1 (configuration not stated)	18.92	18.32	17.27	18.16	64 (≈ 141 µM)	64 (≈ 141 µM)	64 (≈ 141 µM)	64 (≈ 141 µM)		
CC(=O)N(C1=NN(C(C)=O)C(c2cc3cccc(C)c3nc2Cl)S1)c1ccc([N+](=O)[O-])cc1 (configuration not stated)	16.54	15.27	19.16	13.03	64 (≈ 132 µM)	64 (≈ 132 µM)	64 (≈ 132 µM)	64 (≈ 132 µM)		
CC1(C)S[C@@H]2[C@H](NC(=O)[C@H](N)c3ccc(O)cc3)C(=O)N2[C@H]1C(=O)O [AMOXICILLIN]	20.85	19.57	21.82	22.05	32 (≈ 87.6 µM)	32 (≈ 87.6 µM)	32 (≈ 87.6 µM)	32 (≈ 87.6 µM)		

Reference: ChEMBL document CHEMBL1799921, “3-(1,3,4-Thiadiazole-2-yl)quinoline derivatives: synthesis, characterization and anti-microbial activity” (Eur J Med Chem, 2011)
